# Results gathered from unrelated publications.
# Cell line: A549
# Read-out: cell growth or viability
SMILES,method,time,IC50
C[C@H]1Oc2cc(cnc2N)-c2c(nn(C)c2C#N)CN(C)C(=O)c2ccc(F)cc21,,,> 8.41 µM
C=CC(=O)Nc1cc(Nc2nccc(-c3cn(C)c4ccccc34)n2)c(OC)cc1N(C)CCN(C)C,MTT,72 h,28.2 µM
[NH2][Pt]([NH2])([Cl])[Cl],MTT,,9.5 µM
C=CC(=O)N1CCN(c2nc(=O)n(-c3c(C)ccnc3C(C)C)c3nc(-c4c(O)cccc4F)c(F)cc23)[C@@H](C)C1,ATP luminescence,,> 10 µM
O=C(O)c1ccc2c(c1)nc(Nc1cccc(Cl)c1)c1ccncc12,resazurin,48 h,11.5 µM
Cc1nc(Nc2ccc3c(c2)/C(=C/c2ccccc2)C(=O)N3Cc2ccccc2)c2ccccc2n1,MTT,,44.7 µM
C=C(F)C(=O)N1CCN(c2nc(OC[C@@H]3CCCN3C)nc3c2CCN(c2cccc4cccc(Cl)c24)C3)C[C@@H]1CC#N,ATP luminescence,,2.17 µM
COc1cc2ncnc(Nc3ccc4c(c3)/C(=C/c3cccc(Cl)c3)C(=O)N4C)c2cc1OC,MTT,,9.19 µM
Cc1ccc2c(-c3cc4c(CN5CCN(Cc6ccccn6)CC5)cnc(C)c4o3)cc(=O)oc2c1,MTT,72 h,43.1 µM
COc1cc2ncnc(N(C)c3ccc4c(c3)/C(=C/c3cccc(Cl)c3)C(=O)N4C)c2cc1OC,MTT,,5.83 µM
O=C(C=Cc1ccccc1)Nc1cc(-c2ccnc(N3CCOCC3)c2)ccn1,MTT,72 h,0.444 µM
Cc1nc(N(Cc2ccccc2)c2ccc3c(c2)/C(=C/c2ccccc2)C(=O)N3Cc2ccccc2)c2ccccc2n1 (mixture of isomers),MTT,,0.64 µM
C#Cc1cccc(Nc2ncnc3cc(OCCOC)c(OCCOC)cc23)c1,MTT,72 h,25.6 µM
